Assay results taken from ChEMBL document CHEMBL4385654, “Inhibitory effects of N-(acryloyl)benzamide derivatives on tyrosinase and melanogenesis” (Bioorg Med Chem, 2019).
Calls of active or inactive are those of the source. The rule behind the calls is not given here.

Legend:
[1] = Antioxidant activity assessed as DPPH-radical scavenging activity at 1 mM incubated for 30 mins under dark condition by microplate reader based assay relative to control; type: functional
Procedure, shortened: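 20 µL of 10 mM DMSO stock mixed with 180 µL of 0.2 mM DPPH in methanol (stated test level 1 mM). L-ascorbic acid served as the positive control. Kept 30 min in the dark, then absorbance read at 517 nm. Scavenging % = 100×(Ac−As)/Ac against the untreated control. Three independent experiments, mean ± SD.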

[2] = organism: Mus musculus; assay: Inhibition of tyrosinase in alpha-MSH-stimulated mouse B16F10 cells assessed as reduction in melanin levels at 5 uM incubated for 24 hrs by microplate reader based assay relative to control
Procedure, shortened: (§1)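 B16F10 cells were seeded at 5x10^4 per well and cultured 24 h at 37 °C, 5% CO2. They were then co-treated with 1 µM α-MSH and test agent (0, 5, 10 or 25 µM) for 24 h, with kojic acid at 25 µM alongside. After two PBS washes, melanin was dissolved in 200 µL 1 M NaOH for 1 h and OD405 read. Triplicate runs.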

[3] = organism: Mus musculus; assay: Inhibition of tyrosinase in alpha-MSH-stimulated mouse B16F10 cells assessed as reduction in melanin levels at 10 uM incubated for 24 hrs by microplate reader based assay relative to control; procedure, shortened: as §1
[4] = organism: Mus musculus; assay: Inhibition of tyrosinase in alpha-MSH-stimulated mouse B16F10 cells assessed as reduction in melanin levels at 25 uM incubated for 24 hrs by microplate reader based assay relative to control; procedure, shortened: as §1
[5] = organism: Mus musculus; assay: Inhibition of tyrosinase in alpha-MSH-stimulated mouse B16F10 cells at 25 uM incubated for 24 hrs by microplate reader based assay
Procedure, shortened: (§2)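 B16F10 cells were seeded at 5x10^4 per well and cultured 24 h, then given 1 µM α-MSH plus agent (0–25 µM; kojic acid 25 µM; arbutin 400 µM) for 24 h. Cells were PBS-washed and lysed in 1% Triton X-100, 0.1 mM PMSF, 50 mM phosphate pH 6.8. Lysate was frozen at −80 °C, then centrifuged. 80 µL supernatant was mixed with 20 µL 10 mM L-DOPA, held 30 min at 37 °C, and OD500 read. Triplicate runs.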

[6] = test system: B16-F10; assay: Cytotoxicity in mouse B16F10 cells assessed as reduction in cell viability up to 25 uM incubated for 24 hrs by WST-8 assay; type: cell-based; settings: b16-f10, 24 h
Procedure, shortened: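 B16F10 murine melanoma cells were grown in DMEM with 10% FBS, penicillin and streptomycin at 37 °C and 5% CO2, seeded at 5x10^4 per well and cultured 24 h. They were then dosed at 0, 5, 10 or 25 for 24 h. WST-8 reagent was added, and OD450 was read. Viability is given as % of untreated cells; triplicate runs.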

[7] = organism: Mus musculus; assay: Inhibition of tyrosinase in alpha-MSH-stimulated mouse B16F10 cells at 400 uM incubated for 24 hrs by microplate reader based assay; procedure, shortened: as §2

## COc1cc(/C=C/C(=O)NC(=O)c2ccccc2)cc(OC)c1OC
[1]
  inhibition: 6.9%

## COc1ccc(/C=C/C(=O)NC(=O)c2ccccc2)cc1
[1]
  inhibition: 5.61%

## O=C(/C=C/c1ccc(O)c(Br)c1)NC(=O)c1ccccc1
[1]
  inhibition: 17.3%

## O=C(/C=C/c1ccc(O)c(O)c1)NC(=O)c1ccccc1
[2]
  inhibition: 21.6%
[3]
  inhibition: 37.6%
[4]
  inhibition: 61.8%
[5]
  inhibition: 76.8%
[6]
  Activity: Non-Toxic
[1]
  inhibition: 82.9%

## O=C1O[C@H]([C@@H](O)CO)C(O)=C1O
[1]
  inhibition: 84.6%

## COc1ccc(/C=C/C(=O)NC(=O)c2ccccc2)cc1O
[2]
  inhibition: 9.06%
[3]
  inhibition: 31.2%
[4]
  inhibition: 48%
[5]
  inhibition: 59.7%
[6]
  Activity: Non-Toxic
[1]
  inhibition: 7.02%

## COc1ccc(/C=C/C(=O)NC(=O)c2ccccc2)c(OC)c1
[1]
  inhibition: 5.76%

## OC[C@H]1O[C@@H](Oc2ccc(O)cc2)[C@H](O)[C@@H](O)[C@@H]1O
[7]
  inhibition: 41.8%

## COc1ccc(/C=C/C(=O)NC(=O)c2ccccc2)cc1OC
[1]
  inhibition: 4.82%

## COc1cc(/C=C/C(=O)NC(=O)c2ccccc2)cc(OC)c1O
[1]
  inhibition: 3.76%

## O=C(/C=C/c1cc(Br)c(O)c(Br)c1)NC(=O)c1ccccc1
[1]
  inhibition: inactive

## O=C(/C=C/c1ccc(O)cc1)NC(=O)c1ccccc1
[1]
  inhibition: 4.89%

## O=c1cc(CO)occ1O
[4]
  inhibition: 39%
[5]
  inhibition: 50.3%
